Measured values: ChEMBL document CHEMBL1124106, “Synthesis of diethylenetriaminepentaacetic acid conjugated inulin and utility for cellular uptake of liposomes” (J Med Chem, 1988)
Where “and” joins values, the source holds several entries; their conditions need not be identical. Identical values can stand only once.

What was measured:
Conditions in all cases: in vivo
Mus musculus [1] = test: Biodistribution in mice intestine, after 48 hr of intravenous administration of 1-2 ug of compound (entrapped in bovine brain sphingomyelin/ cholesterol multilamellar vehicles); type: ADME, organism-based
Method in brief: (§1)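 BALB/c mice (about 25 g), 3–5 per group, given 50–100 μL tail-vein injection of 111In-labeled conjugate entrapped in SM/CH (2:1 mol/mol) multilamellar vesicles, approx. 100 000 cpm; dose 1–2 μg phospholipid/g body weight. Killed by cervical dislocation at set times; blood, cumulative excretion and rinsed, blotted, weighed tissues γ-counted, blood background subtracted. Result is % injected dose ± SD.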

Mus musculus [2] = test: Biodistribution of compound in mice blood after 1 hr of intravenous injection; type: ADME, organism-based
Method in brief: (§2)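 BALB/c mice (about 25 g), n = 4. Free ¹¹¹In- or ⁶⁷Ga-labeled compound (50–100 μL, about 100 000 cpm) was injected into a tail vein. Mice were held in separate cages and killed by cervical dislocation, with blood and cumulative excreta collected. Tissues were rinsed, blotted, weighed and γ-counted, with blood background subtracted (blood volume 8.0%). Values are % injected dose ± SD.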

Mus musculus [3] = test: Biodistribution in mice heart, after 1 hr of intravenous administration of 1-2 ug of compound (entrapped in bovine brain sphingomyelin/ cholesterol multilamellar vehicles); type: ADME, organism-based; method in brief: as §1
Mus musculus [4] = test: Biodistribution in mice skin, after 24 hr of intravenous aadministration of 1-2 ug of compound (entrapped in bovine brain sphingomyelin/ cholesterol multilamellar vehicles); type: ADME, organism-based, Zone of skin; method in brief: as §1
Mus musculus [5] = test: Biodistribution in mice stomach, after 1 hr of intravenous administration of 1-2 ug of compound (entrapped in bovine brain sphingomyelin/ cholesterol multilamellar vehicles); type: ADME, organism-based; method in brief: as §1
Mus musculus [6] = test: Biodistribution of compound in mice liver after 1 hr of intravenous injection; type: ADME, organism-based; method in brief: as §2
Mus musculus [7] = test: Biodistribution in mice liver, after 48 hr of intravenous administration of 1-2 ug ofcompound (entrapped in bovine brain sphingomyelin/ cholesterol multilamellar vehicles); type: ADME, organism-based; method in brief: as §1

## NCCNC(=O)CN(CCN(CCN(CC(=O)O)CC(=O)O)CC(=O)O)CC(=O)O
Mus musculus [1]
  ID: 0.6%
Mus musculus [2]
  ID: 1.1% and 4.5%
Mus musculus [3]
  ID: 0%
Mus musculus [4]
  ID: 2%
Mus musculus [5]
  ID: 0.8%
Mus musculus [6]
  ID: 0.3% and 1.4%
Mus musculus [7]
  ID: 62.4%
